Results on eight compounds are retold here after ChEMBL document CHEMBL4308914, “Discovery of potent, low-absorbable sodium-dependent glucose cotransporter 1 (SGLT1) inhibitor SGL5213 for type 2 diabetes treatment” (Bioorg Med Chem, 2019).

Data set [1] concerns the target T1, Sodium/glucose cotransporter 1 (Homo sapiens, UniProt P13866).
T1 sequence (P13866 whole entry): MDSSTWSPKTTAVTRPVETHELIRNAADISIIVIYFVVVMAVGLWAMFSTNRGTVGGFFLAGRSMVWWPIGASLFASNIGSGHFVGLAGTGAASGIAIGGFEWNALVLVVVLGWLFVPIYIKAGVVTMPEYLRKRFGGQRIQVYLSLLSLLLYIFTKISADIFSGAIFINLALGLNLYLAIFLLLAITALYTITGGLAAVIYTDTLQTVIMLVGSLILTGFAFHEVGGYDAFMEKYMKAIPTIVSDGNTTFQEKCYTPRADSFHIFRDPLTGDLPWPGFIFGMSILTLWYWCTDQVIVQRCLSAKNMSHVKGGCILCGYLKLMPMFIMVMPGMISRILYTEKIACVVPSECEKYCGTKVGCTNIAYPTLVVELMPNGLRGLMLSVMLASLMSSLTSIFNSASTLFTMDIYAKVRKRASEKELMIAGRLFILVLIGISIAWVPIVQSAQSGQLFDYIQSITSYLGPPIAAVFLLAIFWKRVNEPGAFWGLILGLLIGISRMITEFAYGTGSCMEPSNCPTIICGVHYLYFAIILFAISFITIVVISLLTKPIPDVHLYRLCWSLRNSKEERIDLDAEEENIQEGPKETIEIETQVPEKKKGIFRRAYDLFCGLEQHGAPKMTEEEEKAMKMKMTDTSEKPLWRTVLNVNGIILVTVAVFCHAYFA
Description: Inhibition of human SGLT1 expressed in CHOK1 cells assessed as reduction in sodium-dependent glucose uptake after 30 mins in presence of [14C]-methyl-alpha -D-glucopyranoside by microbeta counting method. It counts as cell-based. The method, boiled down:
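CHO-K1 cells stably expressing human SGLT1, preincubated 20 min in Na-free choline buffer (pH 7.4). Uptake buffer (140 mM NaCl, HEPES/Tris pH 7.4) with 0.1 mM methyl-α-D-glucopyranoside plus [14C] tracer and test compound, 30 min at 37 °C. Cells washed, lysed in NaOH, radioactivity counted. Choline-for-Na buffer as background. Six concentrations; IC50 vs untreated control; mean of at least two experiments.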

For data set [2], the target named is T2, Sodium/glucose cotransporter 2 (Homo sapiens, UniProt P31639).
T2 sequence (P31639 whole entry): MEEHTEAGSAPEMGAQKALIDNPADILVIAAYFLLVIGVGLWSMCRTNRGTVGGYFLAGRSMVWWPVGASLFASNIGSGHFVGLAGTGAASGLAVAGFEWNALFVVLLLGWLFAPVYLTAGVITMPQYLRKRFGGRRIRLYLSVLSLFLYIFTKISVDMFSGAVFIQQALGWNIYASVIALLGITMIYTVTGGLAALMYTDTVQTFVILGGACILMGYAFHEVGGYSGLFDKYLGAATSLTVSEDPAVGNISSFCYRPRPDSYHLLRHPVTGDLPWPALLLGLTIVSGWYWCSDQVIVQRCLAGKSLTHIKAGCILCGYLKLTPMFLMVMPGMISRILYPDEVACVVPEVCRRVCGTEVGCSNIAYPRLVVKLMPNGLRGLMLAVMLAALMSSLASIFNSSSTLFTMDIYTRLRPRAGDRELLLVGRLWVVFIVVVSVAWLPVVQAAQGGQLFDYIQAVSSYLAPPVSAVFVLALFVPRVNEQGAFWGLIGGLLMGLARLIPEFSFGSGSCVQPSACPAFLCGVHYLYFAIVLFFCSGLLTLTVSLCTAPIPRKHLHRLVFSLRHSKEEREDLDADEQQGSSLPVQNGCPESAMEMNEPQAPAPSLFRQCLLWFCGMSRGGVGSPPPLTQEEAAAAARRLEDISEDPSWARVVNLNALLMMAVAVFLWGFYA
Kind of data set: Inhibition of human SGLT2 expressed in CHOK1 cells assessed as reduction in sodium-dependent glucose uptake after 1 hr in presence of [14C]-methyl-alpha -D-glucopyranoside by microbeta counting method. It counts as cell-based. The method, boiled down:
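Human SGLT2 stably expressed in CHO-K1 cells; 20 min Na-free choline pretreatment, then Na+ uptake buffer pH 7.4 with 1 mM methyl-α-D-glucopyranoside containing [14C] label plus compound, 1 h at 37 °C. Washed, NaOH lysis, scintillation counting; Na-free buffer for background. IC50 from six concentrations relative to uninhibited uptake; mean of at least two experiments.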

Data set [3] can be described thus: Permeability of the compound at pH 7.4 by PAMPA assay. It counts as ADME. Particulars: read-out: permeability. In a few lines:
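PAMPA at pH 7.4: filter coated with GIT-0 lipid; donor compartment holds compound in universal buffer at 25 μM or 5 μM; permeability reported as ×10⁻⁶ cm/s.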
For orientation: In PAMPA a lipid-coated filter parts donor from acceptor wells.

A short description of data set [4]: Total clearance in Sprague-Dawley rat at 0.4 mg/kg, iv. In kind it is ADME, organism-based. Particulars: in vivo. In a few lines: (§1)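 Fasted male SD rats, single i.v. dose in saline; tail-vein blood sampled over time, plasma analysed by LC-MS/MS. Parameters by non-compartmental analysis; mean of three animals.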
Data set [5] can be described thus: Volume of distribution at steady sate in Sprague-Dawley rat at 0.4 mg/kg, iv. Particulars: in vivo, read-out: Vdss. In kind it is ADME, organism-based. In a few lines:
as §1

Data set [6] in a line: Cmax in Sprague-Dawley rat at 30 mg/kg, po. In kind it is ADME, organism-based. Also on record: dose 30 mg/kg, route oral. Particulars: in vivo. In a few lines:
(§2)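 Fasted male SD rats dosed orally in 0.5% CMC Na; tail-vein plasma sampled over time and analysed by LC-MS/MS. Non-compartmental analysis; bioavailability relative to i.v. dosing in saline; mean of three animals.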

The nature of data set [7]: Oral bioavailability in Sprague-Dawley rat at 30 mg/kg. It counts as ADME, organism-based. The settings on record: in vivo. The method, boiled down:
as §2

Data set [8] can be described thus: Drug excretion in bile duct cannulated Sprague-Dawley rat urine at 0.3 mg/kg, iv administered as single dose after 24 hrs by LCMS analysis. It counts as ADME, organism-based. Particulars: read-out: Drug excretion. In a few lines: (§3)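 Bile duct-cannulated SD rats given single i.v. dose in saline; urine and bile collected over 24 h. Unchanged drug quantified by LC-MS/MS and expressed as cumulative % of dose; mean ± SD of three animals.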

The nature of data set [9]: Drug excretion in bile duct cannulated Sprague-Dawley rat bile at 0.3 mg/kg, iv administered as single dose after 24 hrs by LCMS analysis. Particulars: read-out: Drug excretion. It counts as ADME, organism-based. The method, boiled down:
as §3

Data set [10] in a line: Drug uptake in Sprague-Dawley rat kidney at 0.3 mg/kg, iv administered as single dose after 2 hrs by LCMS analysis. It counts as ADME, organism-based. Particulars: read-out: Drug uptake. The method, boiled down: (§4)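 Fasted male SD rats given single i.v. dose in saline; animals euthanized at 2, 24 and 72 h, kidneys homogenized in purified water and unchanged drug measured by LC-MS/MS (ng/g tissue). Mean ± SD of three animals; 72 h level also expressed relative to 2 h value.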

A short description of data set [11]: Drug uptake in Sprague-Dawley rat kidney at 0.3 mg/kg, iv administered as single dose after 24 hrs by LCMS analysis. In kind it is ADME, organism-based. The settings on record: read-out: Drug uptake. The method, boiled down: as §4
The nature of data set [12]: Drug uptake in Sprague-Dawley rat kidney at 0.3 mg/kg, iv administered as single dose after 72 hrs by LCMS analysis. It counts as ADME, organism-based. Particulars: read-out: Drug uptake. The method, boiled down:
as §4

Data set [13] is described as follows: Drug uptake in Sprague-Dawley rat kidney assessed as unchanged drug level at 0.3 mg/kg, iv administered as single dose after 72 hrs by LCMS analysis relative to control. In kind it is ADME, organism-based. The settings on record: in vivo. In a few lines:
as §4

Data set [14] can be described thus: Half life in Sprague-Dawley rat at 0.4 mg/kg, iv. In kind it is ADME, organism-based. Particulars: in vivo. The method, boiled down: as §1
Data set [15] in a line: Tmax in Sprague-Dawley rat at 30 mg/kg, po. It counts as ADME, organism-based. The settings on record: in vivo. In a few lines:
as §2

For data set [16], the system named is Rattus norvegicus. Kind of data set: Antidiabetic activity in Sprague-Dawley rat assessed as reduction in blood glucose AUC (0 to 2 hrs) at 0.3 mg/kg, po dosed just prior to sucrose loading measured up to 120 mins by sucrose tolerance test relative to control. More on the design: scale not given: the % may be the effect or the level left. In kind it is functional.

The subject of data set [17] is Rattus norvegicus. Kind of data set: Antidiabetic activity in Sprague-Dawley rat assessed as reduction in blood glucose AUC (0 to 2 hrs) at 1 mg/kg, po dosed just prior to sucrose loading measured up to 120 mins by sucrose tolerance test relative to control. It counts as functional. More on the design: scale not given: the % may be the effect or the level left.
In data set [18] the test system is Rattus norvegicus. Description: Antidiabetic activity in Sprague-Dawley rat assessed as reduction in blood glucose AUC (0 to 2 hrs) at 3 mg/kg, po dosed just prior to sucrose loading measured up to 120 mins by sucrose tolerance test relative to control. It counts as functional. Also on record: scale not given: the % may be the effect or the level left.
Data set [19] has as its system Rattus norvegicus. Description: Antidiabetic activity in Sprague-Dawley rat assessed as reduction in blood glucose AUC (0 to 2 hrs) at 0.3 to 3 mg/kg, po dosed just prior to sucrose loading measured up to 120 mins by sucrose tolerance test relative to control. In kind it is functional.
Data set [20] in a line: Gastrointestinal toxicity in Sprague-Dawley rat assessed as induction of diarrhea at 0.3 to 3 mg/kg, po dosed just prior to sucrose loading measured up to 120 mins during sucrose tolerance test relative to control. In kind it is organism-based. The settings on record: in vivo, 2 h.

Consider `Cc1cc(C)c([C@@H]2O[C@H](CO)[C@@H](O)[C@H](O)[C@H]2O)cc1Cc1ccc(/C=C/C(C)(C)C(=O)NC(C)(C)CO)cc1Cl`, for which the IC50 in [1] is 176 nM.

As for `Cc1cc(/C=C/C(C)(C)C(=O)NC(C)(C)CO)ccc1Cc1cc([C@@H]2O[C@H](CO)[C@@H](O)[C@H](O)[C@H]2O)c(C)cc1C`, the IC50 in data set [1] came out at 111 nM; in [2] it was 84 nM. Moreover, the Papp in data set [3] turned out to be 7.5 ×10⁻⁶ cm/s.

`Cc1cc(/C=C/C(C)(C)C(=O)NC(C)(C)C(=O)NCC(C)(C)N)ccc1Cc1cc([C@@H]2O[C@H](CO)[C@@H](O)[C@H](O)[C@H]2O)c(O)cc1C(C)C`: the clearance in data set [4] was 62.7 mL/min/kg. Further, the Vd in [5] is 0.964 L/kg. The peak level in data set [6] (Cmax) was 5.34 ng/mL. For the same compound, the bioavailability in data set [7] was 0.09%. The dose excreted at 24 h in [8] was determined as 5.3%; in data set [9], 89.8%. Besides, the concentration at 2 h in data set [10] was found to be 1060 ng/g. For the same compound, the concentration at 24 h in data set [11] amounted to 83.8 ng/g. Besides, the concentration at 72 h in data set [12] came to 12.5 ng/g. For the same compound, in [13], the Drug uptake worked out at 1.2%.

As to `Cc1cc(O)c([C@@H]2O[C@H](CO)[C@@H](O)[C@H](O)[C@H]2O)cc1Cc1ccc(/C=C/C(C)(C)C(=O)NC(C)(C)CO)cc1`, in data set [1], the IC50 turned out to be 21 nM.

As for `COc1cc(C(C)C)c(Cc2ccc(/C=C/C(C)(C)C(=O)NC(C)(C)CO)cc2)cc1[C@@H]1O[C@H](CO)[C@@H](O)[C@H](O)[C@H]1O`, the IC50 in [1] was 36 nM; in data set [2], 34 nM. The Papp in data set [3] turned out to be 1.8 ×10⁻⁶ cm/s.

`COc1cc(C(C)C)c(Cc2ccc(/C=C/C(C)(C)C(=O)NC(C)(C)C(=O)NCCN(C)C)cc2)cc1[C@@H]1O[C@H](CO)[C@@H](O)[C@H](O)[C@H]1O`: in data set [4], the clearance was 67 mL/min/kg. The Vd in data set [5] was 1.64 L/kg. For the same compound, the half-life in data set [14] was 2.39 h. The compound further showed a Cmax in data set [6] of 1.88 ng/mL. Besides, the Tmax in data set [15] amounted to 2.83 h. The compound further showed a bioavailability in data set [7] of 0.17%. Besides, the dose excreted at 24 h in data set [8] turned out to be 18.1%; in data set [9], 65.1%. The Activity in the data set with Rattus norvegicus [16] is given as 27.5%; with Rattus norvegicus [17] it was 50.8%; in the data set on Rattus norvegicus [18] it was 45.7%; in data set [20] it was “Non-Toxic”. Further, the concentration at 2 h in data set [10] is 1090 ng/g. Besides, the concentration at 24 h in [11] amounted to 104 ng/g. For the same compound, the concentration at 72 h in data set [12] is 29.2 ng/g. Besides, in [13], the Drug uptake is 2.7%. The maximal response (Emax) in the data set with Rattus norvegicus [19] amounted to 50.8%.

On to `COc1cc(C(C)C)c(Cc2ccc(/C=C/C(C)(C)C(=O)NC(C)(C)C(=O)N3CCNCC3)cc2C)cc1[C@@H]1O[C@H](CO)[C@@H](O)[C@H](O)[C@H]1O`, for which the IC50 stood at 34 nM in [1] and 200 nM in [2].

`COc1cc(C(C)C)c(Cc2ccc(/C=C/C(C)(C)C(=O)NC(C)(C)CO)cc2C)cc1[C@@H]1O[C@H](CO)[C@@H](O)[C@H](O)[C@H]1O`: the figures for the IC50 in data set [1] and in data set [2] were 74 nM and 354 nM, respectively.

As a reminder, the IC50 is the midpoint of a concentration-inhibition curve. As a reminder, the clearance is a measure of how efficiently the substance is removed, as volume per time. As usually defined, the Cmax is the peak of the concentration-time curve. The bioavailability is the share of a dose that reaches the circulation, judged against a reference dose that is usually intravenous. Broadly, the half-life is how long it takes for the measured level to halve. Usually Tmax stands for the time at which the peak concentration occurs. As usually defined, the Emax is the maximal effect, on the per cent scale that the assay sets.
